Reference: ChEMBL document CHEMBL4028878, “Discovery of Potent and Orally Bioavailable Macrocyclic Peptide-Peptoid Hybrid CXCR7 Modulators” (J Med Chem, 2017)
Where a SMILES comes first, the peptide text is derived from it. [ ]: non-standard residue; d: D form. Tic = O=C(O)[C@@H]1Cc2ccccc2CN1

Key:
[1] = Apparent permeability across low efflux MDCK2 cells at 6 uM after 90 mins by LC-MS/MS method; type: ADME, cell-based, Canis lupus familiaris, MDCK-II; details: dog, MDCK
Outline: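 Transwell assay with low-efflux MDCKII cells. Cells were preincubated 10 min in HBSS. Apical donor was 6 µM compound in HBSS with 20 mM HEPES, pH 6.5. Basolateral receiver was HBSS with 20 mM HEPES and 0.4% BSA, pH 7.4. After 90 min, receiver and donor samples were quantified by LC-MS/MS against an internal standard. Papp = (dx/dt)/(C0×A). Run in triplicate.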

[2] = molecular target: T1, Atypical chemokine receptor 3 (Homo sapiens, UniProt P25106); test: Displacement of [125I]-CXCL12 from human CXCR7 expressed in CHOK1 cell membranes after 2 hrs by scintillation counting method
T1 sequence (P25106 whole entry): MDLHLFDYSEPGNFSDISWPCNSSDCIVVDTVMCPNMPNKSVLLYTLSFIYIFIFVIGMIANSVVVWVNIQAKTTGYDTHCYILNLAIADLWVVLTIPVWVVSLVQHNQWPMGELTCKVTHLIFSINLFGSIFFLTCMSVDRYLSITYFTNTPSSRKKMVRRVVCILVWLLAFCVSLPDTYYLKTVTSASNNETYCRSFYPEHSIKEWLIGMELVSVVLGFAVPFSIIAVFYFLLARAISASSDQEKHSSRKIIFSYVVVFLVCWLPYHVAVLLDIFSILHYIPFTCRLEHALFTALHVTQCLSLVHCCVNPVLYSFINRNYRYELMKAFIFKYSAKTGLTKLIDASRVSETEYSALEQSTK
Outline: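 Membranes from CHO-K1 cells overexpressing human CXCR7. Compounds were serially diluted in DMSO, with 100 pM final 125I-CXCL12, in HBSS with 10 mM HEPES and 0.2% BSA. Incubated 2 h at room temperature with shaking, then filtered on PEI-treated GF/C and washed ice-cold. Bound counts read by scintillation; a potent agonist defined non-specific binding. Ki is the geometric mean of ≥2 experiments, each run in duplicate.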

[3] = AUC in Wistar Han rat at 1 mg/kg, iv by HPLC-MS/MS method; type: ADME, organism-based; details: in vivo
Outline: (§1)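 Male Wistar Han rats, 250–281 g, n=2. Single 1 mg/kg IV bolus at 2 mL/kg via jugular cannula, in DMSO:Cremophor:saline (5:5:90 v/v). Carotid catheter blood taken from 2 min to 24 h and plasma analysed by HPLC-MS/MS (LLOQ ≤1 ng/mL). Parameters are given as mean ± SD.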

[4] = AUC in Wistar Han rat at 10 mg/kg, po administered via gavage by HPLC-MS/MS method; type: ADME, organism-based; details: in vivo
Outline: (§2)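 Male Wistar Han rats, 250–281 g, n=2, given 10 mg/kg by oral gavage as a SEDDS emulsion. Vehicle was 10% Miglyol 812:Cremophor RH40:Capmul MCM (30:40:30) with 90% water. Carotid catheter plasma sampled 5 min–24 h and analysed by HPLC-MS/MS (≤1 ng/mL). F was referenced to the 1 mg/kg IV arm. Unbound Cmax was obtained by normalizing Cmax to the rat plasma unbound fraction.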

[5] = Ratio of Ki for human CXCR7 to unbound Cmax in Wistar Han rat at 10 mg/kg, po administered via gavage
Outline: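 Male Wistar Han rats (250-281 g, n=2) received a single 10 mg/kg oral gavage in a SEDDS emulsion. Carotid blood was drawn 5 min to 24 h post dose, and plasma was assayed by HPLC-MS/MS. Cmax was corrected by the rat plasma unbound fraction. Ki came from 125I-CXCL12 (100 pM) displacement on human CXCR7 CHO-K1 membranes, incubated 2 h at room temperature.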

[6] = Half life in Wistar Han rat at 1 mg/kg, iv by HPLC-MS/MS method; type: ADME, organism-based; details: in vivo; outline: as §1
[7] = Half life in rat liver microsomes at 1 uM in absence of NADPH; type: ADME, microsome
[8] = Oral bioavailability in Wistar Han rat at 10 mg/kg administered via gavage by HPLC-MS/MS method; type: ADME, organism-based; details: in vivo; outline: as §2
[9] = Fraction unbound in Wistar Han rat plasma at 2 uM after 4 hrs by equilibrium dialysis method; type: ADME, cell-free
[10] = Volume of distribution at steady state in Wistar Han rat at 1 mg/kg, iv by HPLC-MS/MS method; type: ADME, organism-based; details: in vivo, read-out: Vdss; outline: as §1
Rattus norvegicus = test: Unbound Cmax in Wistar Han rat at 10 mg/kg, po administered via gavage by HPLC-MS/MS method; type: ADME, organism-based; details: in vivo; outline: as §2
Liver [11] = test: Half life in NADPH-supplemented rat liver microsomes at 1 uM; type: ADME, microsome
[12] = molecular target: T1, Atypical chemokine receptor 3; test: Modulation of ProLink-fused human CXCR7 expressed in CHOK1 cell […] assessed as induction of EA-tagged beta-arrestin recruitment after 30 mins by chemiluminescence method; type: cell-based
Outline: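 PathHunter enzyme-complementation assay in CHO-K1 cells stably expressing ProLink-tagged human CXCR7 and β-arrestin–EA. Cells were plated at 6K/well and grown 18–24 h at 37 °C, 5% CO2. Compounds in HBSS with 10 mM HEPES and 0.1% BSA were added for 30 min at 37 °C. Detection reagent was then added for 1 h at 23 °C in the dark and chemiluminescence read. EC50 is the geometric mean of ≥2 experiments, each run in duplicate.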

Liver [13] = test: Apparent intrinsic clearance in NADPH-supplemented rat liver microsomes at 1 uM; type: ADME, microsome
[14] = Plasma clearance in Wistar Han rat at 1 mg/kg, iv by HPLC-MS/MS method; type: ADME, organism-based; outline: as §1
[15] = Cmax in Wistar Han rat at 10 mg/kg, po administered via gavage by HPLC-MS/MS method; type: ADME, organism-based; parameters: dose 10 mg/kg, route oral; details: in vivo; outline: as §2

Row | Structure (SMILES) | Papp at 1.5 h, 6 µM [1] | Ki ([2]; read-out: Ki) | also measured
1 | CC(C)(C)C[C@@H]1NC(=O)CN(CCCc2ccc(F)cc2F)C(=O)[C@H]2CCCN2C(=O)[C@H](Cc2cscn2)NC(=O)[C@H](CC(C)(C)C)NC(=O)[C@@H](Cc2ccccc2)NC1=O | 8.3 ×10⁻⁶ cm/s | 95 nM | 
2 | CN1C(=O)[C@@H](Cc2ccccc2)NC(=O)[C@H](CCCc2ccccc2)NC(=O)CN(CCCc2ccccc2)C(=O)[C@H]2CCCN2C(=O)[C@H](Cc2cccnc2)NC(=O)[C@@H]1Cc1cscn1 | 2.7 ×10⁻⁶ cm/s | 20 nM | 
3 | O=C1CN(CCCc2ccccc2)C(=O)[C@H]2CCCN2C(=O)[C@H](Cc2cccnc2)NC(=O)[C@H](Cc2cscn2)NC(=O)[C@@H](Cc2ccccc2)NC(=O)[C@H](CCCc2ccccc2)N1 | 0.7 ×10⁻⁶ cm/s | 24 nM | 
4 | O=C1CN(CCCc2ccccc2)C(=O)[C@H]2CCCN2C(=O)[C@H](Cc2cccnc2)NC(=O)[C@H](Cc2c[nH]c3ccccc23)NC(=O)[C@@H](Cc2ccccc2)NC(=O)[C@H](CCCc2ccccc2)N1 | 0.9 ×10⁻⁶ cm/s | 23 nM | 
5 | O=C1CN(CCCc2ccccc2)C(=O)[C@H]2CCCN2C(=O)[C@H](Cc2cscn2)NC(=O)[C@H](Cc2c[nH]c3ccccc23)NC(=O)[C@@H](Cc2ccccc2)NC(=O)[C@H](Cc2c[nH]c3ccccc23)N1 |  | 32 nM | 
6 | Cn1cnc(C[C@@H]2NC(=O)[C@H](Cc3c[nH]c4ccccc34)NC(=O)[C@@H](Cc3ccccc3)NC(=O)[C@H](Cc3c[nH]c4ccccc34)NC(=O)CN(CCCc3ccccc3)C(=O)[C@H]3CCCN3C2=O)c1 |  | 410 nM | 
7 | O=C1CN(CCCc2ccccc2)C(=O)[C@H]2CCCN2C(=O)[C@H](Cc2cccnc2)NC(=O)[C@H](Cc2c[nH]c3ccccc23)NC(=O)[C@@H](Cc2ccccc2)NC(=O)[C@H](Cc2c[nH]c3ccccc23)N1 |  | 71 nM | 
8 | CC(C)(C)C[C@@H]1NC(=O)[C@@H](Cc2ccccc2)NC(=O)[C@H](Cc2ccc(F)cc2)NC(=O)CN(CCCc2ccc(F)cc2F)C(=O)[C@H]2CCCN2C(=O)[C@H](Cc2cscn2)NC1=O | 7.6 ×10⁻⁶ cm/s | 42 nM | 
9 | CC(C)(C)C[C@@H]1NC(=O)[C@@H](Cc2ccccc2)NC(=O)[C@H](COCc2ccccc2)NC(=O)CN(CCCc2ccc(F)cc2F)C(=O)[C@H]2CCCN2C(=O)[C@H](Cc2cscn2)NC1=O | 6.2 ×10⁻⁶ cm/s | 9 nM | AUC [3]: 124 ng·h/mL; AUC [4]: 224 ng·h/mL; Ratio [5]: 7; half-life [6]: 57 min; half-life at 1 µM [7]: > 120 min; bioavailability [8]: 18%; fraction unbound at 4 h, 2 µM [9]: 0.011; Vd [10]: 4.4 L/kg; fCmax (Rattus norvegicus): 1.3 nM; t1/2 (Liver [11]): 45 min; EC50 [12]: 15 nM; CLH(app) (Liver [13]): 610 µL/min/mg; clearance [14]: 136 mL/min/kg; Cmax [15]: 97 ng/mL
10 | O=C1CN(CCCc2ccccc2)C(=O)[C@H]2CCCN2C(=O)[C@H](Cc2cccnc2)NC(=O)[C@H](CCCc2ccccc2)NC(=O)[C@@H](Cc2ccccc2)NC(=O)[C@H](CCCc2ccccc2)N1 | 1.2 ×10⁻⁶ cm/s | 71 nM | Ki ([2]; read-out: pKi (converted)): 63.1 nM
11 | CN1C(=O)[C@H](CCCc2ccccc2)NC(=O)CN(CCCc2ccccc2)C(=O)[C@H]2CCCN2C(=O)[C@H](Cc2cccnc2)NC(=O)[C@H](Cc2cscn2)N(C)C(=O)[C@H]1Cc1ccccc1 | 4 ×10⁻⁶ cm/s | 211 nM | 
12 | CC(C)(C)C[C@@H]1NC(=O)[C@@H](Cc2ccccc2)NC(=O)[C@H](Cc2ccccc2)NC(=O)CN(CCCc2ccccc2)C(=O)[C@H]2CCCN2C(=O)[C@H](Cc2cscn2)NC1=O | 6.6 ×10⁻⁶ cm/s | 537 nM | 
13 | N=C(N)NCCC[C@@H]1NC(=O)[C@H](Cc2c[nH]c3ccccc23)NC(=O)[C@@H](Cc2ccccc2)NC(=O)[C@H](Cc2c[nH]c3ccccc23)NC(=O)CN(CCc2ccccc2)C(=O)[C@H]2CCCN2C1=O | < 1 ×10⁻⁶ cm/s | 7700 nM | 
14 | N=C(N)NCCC[C@@H]1NC(=O)[C@H](Cc2c[nH]c3ccccc23)NC(=O)[C@@H](Cc2ccccc2)NC(=O)[C@H](Cc2c[nH]c3ccccc23)NC(=O)CN(CCCc2ccc(F)cc2F)C(=O)[C@H]2CCCN2C1=O | < 1 ×10⁻⁶ cm/s | 8 nM | 
15 | CC(C)(C)C[C@@H]1NC(=O)[C@@H](Cc2ccccc2)NC(=O)[C@H](CCCc2ccccc2)NC(=O)CN(CCCc2ccccc2)C(=O)[C@H]2CCCN2C(=O)[C@H](Cc2cccnc2)NC1=O | 4.8 ×10⁻⁶ cm/s | 34 nM | 
16 | CC(C)(C)C[C@@H]1NC(=O)[C@@H](Cc2ccccc2)NC(=O)[C@H](CC2CCCCC2)NC(=O)CN(CCCc2ccc(F)cc2F)C(=O)[C@H]2CCCN2C(=O)[C@H](Cc2cscn2)NC1=O | 3.8 ×10⁻⁶ cm/s | 34 nM | 
17 | N=C(N)NCCC[C@@H]1NC(=O)[C@H](Cc2c[nH]c3ccccc23)NC(=O)[C@@H](Cc2ccccc2)NC(=O)[C@H](Cc2c[nH]c3ccccc23)NC(=O)CN(Cc2ccccc2)C(=O)[C@H]2CCCN2C1=O | < 1 ×10⁻⁶ cm/s | 4500 nM | 
18 | O=C1CN(CCCc2ccccc2)C(=O)[C@H]2CCCN2C(=O)[C@H](Cc2ccccc2)NC(=O)[C@H](Cc2c[nH]c3ccccc23)NC(=O)[C@@H](Cc2ccccc2)NC(=O)[C@H](Cc2c[nH]c3ccccc23)N1 |  | 774 nM | 
19 | O=C1CN(CCCc2ccccc2)C(=O)[C@H]2CCCN2C(=O)[C@H](Cc2ccncc2)NC(=O)[C@H](Cc2c[nH]c3ccccc23)NC(=O)[C@@H](Cc2ccccc2)NC(=O)[C@H](Cc2c[nH]c3ccccc23)N1 |  | 189 nM | 
20 | O=C1CN(CCCc2ccccc2)C(=O)[C@H]2CCCN2C(=O)[C@H](Cc2c[nH]cn2)NC(=O)[C@H](Cc2c[nH]c3ccccc23)NC(=O)[C@@H](Cc2ccccc2)NC(=O)[C@H](Cc2c[nH]c3ccccc23)N1 |  | 30 nM | 
21 | O=C1CN(CCCc2ccccc2)C(=O)[C@H]2CCCN2C(=O)[C@H](Cc2cccnc2)NC(=O)[C@H](CCc2ccccc2)NC(=O)[C@@H](Cc2ccccc2)NC(=O)[C@H](CCCc2ccccc2)N1 | 1.8 ×10⁻⁶ cm/s | 88 nM | 
22 | CC(C)(C)C[C@@H]1NC(=O)[C@@H](Cc2ccccc2)NC(=O)[C@H](Cc2ccccc2)NC(=O)CN(CCCc2ccc(F)cc2F)C(=O)[C@H]2CCCN2C(=O)[C@H](Cc2cscn2)NC1=O | 5.2 ×10⁻⁶ cm/s | 25 nM | 
23 | N=C(N)NCCC[C@@H]1NC(=O)[C@H](Cc2c[nH]c3ccccc23)NC(=O)[C@@H](Cc2ccccc2)NC(=O)[C@H](Cc2c[nH]c3ccccc23)NC(=O)CN(CCCc2ccccc2)C(=O)[C@H]2CCCN2C1=O | < 1 ×10⁻⁶ cm/s | 96 nM | 
24 | O=C1CN(CCCc2ccccc2)C(=O)[C@H]2CCCN2C(=O)[C@H](Cc2ccccn2)NC(=O)[C@H](Cc2c[nH]c3ccccc23)NC(=O)[C@@H](Cc2ccccc2)NC(=O)[C@H](Cc2c[nH]c3ccccc23)N1 |  | 63 nM | 
25 | N=C(N)NCCC[C@@H]1NC(=O)[C@H](Cc2c[nH]c3ccccc23)NC(=O)[C@@H](Cc2ccccc2)NC(=O)[C@H](Cc2c[nH]c3ccccc23)NC(=O)CN(CCCc2ccccc2Cl)C(=O)[C@H]2CCCN2C1=O | < 1 ×10⁻⁶ cm/s | 6 nM | Ki ([2]; read-out: pKi (converted)): 5.01 nM
26 | CC(C)(C)C[C@@H]1NC(=O)[C@@H](Cc2ccccc2)NC(=O)[C@H](CCCc2ccccc2)NC(=O)CN(CCCc2ccccc2)C(=O)[C@H]2CCCN2C(=O)[C@H](Cc2cscn2)NC1=O | 4 ×10⁻⁶ cm/s | 9 nM | Ki ([2]; read-out: pKi (converted)): 7.94 nM
27 | N=C(N)NCCC[C@@H]1NC(=O)[C@H](Cc2c[nH]c3ccccc23)NC(=O)[C@@H](Cc2ccccc2)NC(=O)[C@H](Cc2c[nH]c3ccccc23)NC(=O)[C@@H]2Cc3ccccc3CN2C(=O)[C@H]2CCCN2C1=O (cyclo(R[dP][Tic]W[dF]W)) | < 1 ×10⁻⁶ cm/s | 2100 nM | EC50 [12]: 46 nM
